This note sets out measurements from publication PMC7346273 (ACS Omega, 2020).

This test concerns the target Aβ40 (Homo sapiens, UniProt P05067). In words: Aβ40 aggregation inhibition and fibril destabilization. The conditions noted are these: synthetic peptides. It is filed as biochemical. An outline of the steps: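 Aβ40 was pre-treated in HFIP (1.0 mg/mL), lyophilized, stored at −20 °C, redissolved in DMSO to 5 mM and sonicated 10 min. It was diluted into PBS pH 7.5 with 0.2% SDS (100 μM final) and incubated at 37 °C for 7 days, with test compound added before incubation or to preformed aggregates. Samples were imaged by acoustic AC-mode AFM. ThT was read immediately (Aβ40 5 μM, ThT 20 μM; ex 450 nm, em 480–600 nm) with the no-Aβ40 background subtracted; mean ± SD, three independent experiments.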

Chain of Aβ40 (P05067 672-711 limits assumed): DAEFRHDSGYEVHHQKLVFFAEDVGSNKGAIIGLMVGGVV

As for KAISFSK [Peptide P1], the “ThT fluorescence of treated Aβ40 compared to control” value (Aβ40/peptide = 10:1, 7 days, ThT 20 μM, Aβ40 5 μM) is reported as “even higher ThT fluorescence”. Also, the “effect on Aβ40 aggregation (AFM)” value (Aβ40/peptide = 10:1, PBS pH 7.5 with 0.2% SDS, 37 °C, 7 days) is recorded as “aggravated the aggregation tendency”.
